Consider 17 compounds from ChEMBL document CHEMBL3576806, “Design and synthesis of novel arctigenin analogues for the amelioration of metabolic disorders” (ACS Med Chem Lett, 2015).

For assay [1], the system named is L6. The assay is described as follows: Increase in glucose uptake in rat L6 cells at 3 uM pre-treated with compound for 30 mins using 2-deoxy-D-[1,2-3H]glucose and measured after 2 hrs by liquid scintillation counting method. It is filed as functional. In a few lines: (§1)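 L6 myotubes exposed to compound for 2 h at 1.5, 3, 6, 12 or 24 μM; 2-deoxyglucose uptake expressed as fold over untreated control; 3 μM (−)-arctigenin run alongside as positive control; mean ± SEM of 3 independent experiments.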

Assay [2] has as its system L6. Briefly: Increase in glucose uptake in rat L6 cells at 3 uM […] using 2-deoxy-D-[1,2-3H]glucose and measured after 2 hrs […] by liquid scintillation counting method. It is filed as functional. In a few lines: as §1
The subject of assay [3] is L6. Briefly: Ratio of glucose uptake in rat L6 cells at 3 uM after 2 hrs to glucose uptake in rat L6 cells at 3 uM after 2 hrs in presence of 3 uM (-)-arctigenin. It counts as functional. The procedure, abridged: (§2)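 Glucose uptake in L6 myotubes after 2 h compound exposure divided by uptake with the 3 μM (−)-arctigenin positive control run in parallel.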
Assay [4] relates to L6. The assay is described as follows: Increase in glucose uptake in rat L6 cells at 1.5 uM pre-treated with compound for 30 mins using 2-deoxy-D-[1,2-3H]glucose and measured after 2 hrs in presence of 3 uM (-)-arctigenin by liquid scintillation counting method. It counts as functional. The procedure, abridged:
as §1

In assay [5] the test system is L6. Briefly: Increase in glucose uptake in rat L6 cells at 1.5 uM pre-treated with compound for 30 mins using 2-deoxy-D-[1,2-3H]glucose and measured after 2 hrs by liquid scintillation counting method. It counts as functional. In a few lines: as §1
The subject of assay [6] is L6. Briefly: Ratio of glucose uptake in rat L6 cells at 1.5 uM after 2 hrs to glucose uptake in rat L6 cells at 1.5 uM after 2 hrs in presence of 3 uM (-)-arctigenin. It counts as functional. In a few lines:
as §2

For assay [7], the system named is L6. Briefly: Increase in glucose uptake in rat L6 cells at 6 uM pre-treated with compound for 30 mins using 2-deoxy-D-[1,2-3H]glucose and measured after 2 hrs […] by liquid scintillation counting method. It is filed as functional. In a few lines:
as §1

In assay [8] the test system is L6. Briefly: Ratio of glucose uptake in rat L6 cells at 6 uM after 2 hrs to glucose uptake in rat L6 cells at 6 uM after 2 hrs in presence of 3 uM (-)-arctigenin. It is filed as functional. The procedure, abridged: as §2
Assay [9] relates to L6. Briefly: Increase in glucose uptake in rat L6 cells at 6 uM pre-treated with compound for 30 mins using 2-deoxy-D-[1,2-3H]glucose and measured after 2 hrs by liquid scintillation counting method. It is filed as functional. The procedure, abridged:
as §1

The subject of assay [10] is L6. Briefly: Increase in glucose uptake in rat L6 cells at 0.75 uM to 3 uM pre-treated with compound for 30 mins using 2-deoxy-D-[1,2-3H]glucose and measured after 2 hrs by liquid scintillation counting method. It is filed as functional, cell-based.
Assay [11] concerns L6. Briefly: Increase in glucose uptake in rat L6 cells at 3 umol/L pre-treated with compound for 30 mins using 2-deoxy-D-[1,2-3H]glucose and measured after 2 hrs by liquid scintillation counting method relative to control. It counts as functional. In a few lines: as §1

As for `COc1ccccc1C[C@H]1C(=O)OC[C@@H]1Cc1ccc(OC)c(OC)c1`, the figures for the Activity in assay [1] and in assay [2] were 97.4% and 190.1%, respectively. For the same compound, the Ratio in [3] is given as 0.512.
The like results for `COc1ccc(C[C@H]2COC(=O)[C@@H]2Cc2cccc(Cl)c2)cc1OC` were, in that order, 114.8%, 212.4% and 0.54.
With `COc1ccc(C[C@H]2COC(=O)[C@@H]2Cc2ccc(F)cc2)cc1OC`, the values for the Activity in [4] and in [5] were 239.6% and 116.4%, respectively. Also, the Ratio in [6] is 0.486.
Take `COc1cc(C[C@H]2C(=O)OC[C@@H]2Cc2cc(OC)c(OC)c(OC)c2)ccc1O`: the Activity was 233.9% in assay [7] and 128.8% in [9]. Also, the Ratio in assay [8] is 0.551.
The like results for `COc1ccc(C[C@H]2COC(=O)[C@@H]2Cc2ccc(Br)cc2)cc1OC` were, in that order, 269.2%, 176% and 0.654.
With `COc1ccc(C[C@H]2C(=O)OC[C@@H]2Cc2ccc(OC)c(OC)c2)cc1O`, the Activity was determined as 188.9% in assay [4] and 100.4% in assay [5]. Moreover, in [6], the Ratio turned out to be 0.531.
For `COc1cc(C[C@H]2C(=O)OC[C@@H]2Cc2ccc3c(c2)OCO3)ccc1O` the same measures were 265.3%, 131.7% and 0.496.
In the case of `COc1cc(C[C@H]2C(=O)OC[C@@H]2Cc2ccc(OC)c(OC)c2)ccc1O` [ARCTIGENIN], the Activity entry in assay [10] is “Dose-dependent effect”. For the same compound, in [11], the “fold change (FC)” value was determined as 1.75.
For `COc1ccc(C[C@H]2C(=O)OC[C@@H]2Cc2ccc(OC)c(OC)c2)cc1`, the Activity was 182.1% in [4] and 108.4% in [5]. For the same compound, the Ratio in assay [6] is 0.595.
For `COc1cccc(C[C@H]2COC(=O)[C@@H]2Cc2ccc(O)c(OC)c2)c1` the same measures were 241%, 121.2% and 0.503.
With `COc1ccc(C[C@H]2COC(=O)[C@@H]2Cc2ccc(N)cc2)cc1OC`, the Activity is reported as 126.6% in assay [1] and 205.4% in [2]. Also, the Ratio in assay [3] turned out to be 0.616.
For the compound `COc1cc(C[C@H]2C(=O)CC[C@@H]2Cc2ccc(OC)c(OC)c2)ccc1O`, in assay [11], the “fold change (FC)” value is on record as 2.08.
For the compound `COc1ccc(C[C@H]2COC(=O)[C@@H]2Cc2ccc(O)c(O)c2)cc1OC`, the Activity came out at 243.2% in [1] and 238.9% in [2]. Besides, the Ratio in assay [3] is reported as 1.018.
For `COc1ccc(C[C@H]2COC(=O)[C@@H]2Cc2ccccc2O)cc1OC`, the values for the Activity in assay [4] and in [5] were 237.6% and 137.6%, respectively. Also, the Ratio in assay [6] is on record as 0.579.
As to `COc1ccc(C[C@H]2COC(=O)[C@@H]2Cc2ccc(C#N)cc2)cc1OC`, the Activity worked out at 136.7% in [1] and 258.7% in assay [2]. Further, in [3], the Ratio is 0.528.
For `COc1ccc(C[C@H]2COC(=O)[C@@H]2Cc2ccccc2Cl)cc1OC` the same measures were 112.4%, 206.4% and 0.545.
For `COc1ccc(C[C@H]2COC(=O)[C@@H]2Cc2ccc(OC)c(OC)c2)cc1OC` the same measures were 137.1%, 237.6% and 0.577.
